Measured values reported in article PMC6683736 (The Journal of Cell Biology, 2019).

Tests used:
[1] = test system: SGEF; assay: Yeast two-hybrid screen with full-length human SGEF as bait; assay type: binding; details: mouse kidney cDNA library
[2] = test system: Scribble; assay: Coimmunoprecipitation of SGEF constructs with GFP-Scribble, HEK293FT lysates; assay type: binding, Human; details: GFP-trap nanobodies, WB
[3] = test system: Dlg1; assay: Coimmunoprecipitation of SGEF constructs with GFP-Dlg1, HEK293FT lysates; assay type: binding, Mouse; details: GFP-trap nanobodies, WB
How it was run: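 HEK293FT cells were co-transfected by calcium phosphate; medium was changed at 24 h and cells harvested at 48 h. Lysis was in Tris-HCl pH 7.4, MgCl2, 150 mM NaCl, 1% Triton X-100 and protease inhibitors. Equal protein was incubated with GFP-Trap beads for 1 h at 4°C, washed four times, then immunoblotted with anti-GFP and anti-myc (or anti-His).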

[4] = test system: Scribble/SGEF/Dlg1 ternary complex; assay: Coprecipitation of Scribble with GFP-Dlg1; assay type: binding; details: HA-Scribble and GFP-Dlg1 coexpressed, IP anti-GFP, HEK293
[5] = test system: MDCK cells; assay: Height of MDCK monolayer, confocal XZ; assay type: cell-based, canine; details: average, n = 50 cells, three independent experiments; Fig. 5 I
How it was run: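 Confocal XZ sections of confluent control, SGEF-knockdown and rescue MDCK monolayers were acquired on a Leica SP8. Cells were stained for E-cadherin, β-catenin and nuclei, or for F-actin and Hoechst, and monolayer height was measured.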

[6] = test system: MDCK cells; assay: Zigzag index of tight junctions; assay type: cell-based, canine; details: average; 1 = straight line; CTRL 1.24
[7] = test system: MDCK cells; assay: Apical cell area and axial ratio; assay type: cell-based, canine; details: major/minor axis aspect ratio
How it was run: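 Apical cell area and axial ratio were measured in control, SGEF-knockdown and WT-rescue MDCK monolayers from two fields in each of two independent experiments (n = 100 cells for area, n = 150 for axial ratio). Plots show min-to-max spread.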

[8] = test system: MDCK cells; assay: Protein levels and junctional localization by WB and IF; assay type: cell-based, canine
How it was run: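 Total lysates of confluent control, SGEF-knockdown and WT-rescue MDCK cells were immunoblotted, with tubulin as loading control. For immunofluorescence, cells were fixed in 3.7% paraformaldehyde, permeabilised with 0.1% Triton X-100 and imaged by confocal. Afadin enrichment was scored as the tricellular/bicellular junction intensity ratio (≥200 junctions, at least three fields, two experiments; Mann–Whitney U test).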

[9] = test system: MDCK cells; assay: Actomyosin organization by IF; assay type: cell-based, canine; details: IF, HyVolution
[10] = test system: RhoG; assay: RhoG activity pulldown; assay type: cell-based, canine; details: normalized to total RhoG, three independent experiments
How it was run: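 Active RhoG was pulled down with GST–ELMO from total lysates of control, SGEF-knockdown and rescue MDCK cells, then immunoblotted with anti-RhoG. Active levels were normalised to total RhoG; mean ± SEM of three independent experiments.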

[11] = test system: MDCK cells; assay: 3D cyst lumen formation in matrigel; assay type: cell-based, canine
[12] = test system: Xenopus embryos; assay: Junctional localization in gastrula-stage embryos; assay type: in vivo, Xenopus laevis; details: live confocal, mNeon-tagged
How it was run: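 Embryos were microinjected in the animal hemisphere with mRNAs, either at the two-cell stage (each cell twice) or at the four-cell stage (once). They were raised to gastrula stage (10.5–12) and live-imaged by confocal. mNeon-tagged protein was coexpressed with BFP-ZO-1 (tight junction marker) and PLEKHA7-mCherry (adherens junction marker), and the junctional-to-cytosolic intensity ratio was quantified.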

Molecule: Scribble: Scribble polarity protein, 1–1,630
- potential binding partner for SGEF [1]: potential binding partner for SGEF

B1: SGEF WT: full-length SGEF 1–871, RhoG-specific GEF, myc- or mNeon-tagged (protein)
chain: MDGESEVDFSSNSITPLWRRRSIPQPHQVLGRSKPRPQSYQSPNGLLITDFPVEDGGTLLAAQIPAQVPTASDSRTVHRSPLLLGAQRRAVANGGTASPEYRAASPRLRRPKSPKLPKAVPGGSPKSPANGAVTLPAPPPPPVLRPPRTPNAPAPCTPEEDLTGLTASPVPSPTANGLAANNDSPGSGSQSGRKAKDPERGLFPGPQKSSSEQKLPLQRLPSQENELLENPSVVLSTNSPAALKVGKQQIIPKSLASEIKISKSNNQNVEPHKRLLKVRSMVEGLGGPLGHAGEESEVDNDVDSPGSLRRGLRSTSYRRAVVSGFDFDSPTSSKKKNRMSQPVLKVVMEDKEKFSSLGRIKKKMLKGQGTFDGEENAVLYQNYKEKALDIDSDEESEPKEQKSDEKIVIHHKPLRSTWSQLSAVKRKGLSQTVSQEERKRQEAIFEVISSEHSYLLSLEILIRMFKNSKELSDTMTKTERHHLFSNITDVCEASKKFFIELEARHQNNIFIDDISDIVEKHTASTFDPYVKYCTNEVYQQRTLQKLLATNPSFKEVLSRIESHEDCRNLPMISFLILPMQRVTRLPLLMDTICQKTPKDSPKYEVCKRALKEVSKLVRLCNEGARKMERTEMMYTINSQLEFKIKPFPLVSSSRWLVKRGELTAYVEDTVLFSRRTSKQQVYFFLFNDVLIITKKKSEESYNVNDYSLRDQLLVESCDNEELNSSPGKNSSTMLYSRQSSASHLFTLTVLSNHANEKVEMLLGAETQSERARWITALGHSSGKPPADRTSLTQVEIVRSFTAKQPDELSLQVADVVLIYQRVSDGWYEGERLRDGERGWFPMECAKEITCQATIDKNVERMGRLLGLETNV
modifications: left off: myc, end not stated, kept
- interaction with Scribble [2]: confirmed the interaction
- interaction with Dlg1 [3]: able to bind efficiently to Dlg1
- formation of Scribble/SGEF/Dlg1 ternary complex [4]: Scribble coprecipitated efficiently with Dlg1
- cell height [5]: 5.61 ± 0.16 µm
- zigzag index [6]: 1.16
- axial ratio [7]: could be rescued
- β-catenin and p120-catenin localization at cell–cell junctions ([8]; IF): restored to normal
- localization of Scribble and Dlg1 ([8]; IF, rescue of SGEF KD): restored the normal localization of both Scribble and Dlg1
- cadherin-6 levels ([8]; WB): restored to normal levels
- E-cadherin level and localization ([8]; WB and IF): restored both the proper expression level and localization of E-cadherin
- afadin expression levels and localization at AJs ([8]; WB and IF): rescued to normal levels
- actomyosin organization at apical junction [9]: restored the normal apical and basal actomyosin pattern
- active RhoG level [10]: returned to normal
- cysts with a single lumen ([11]; Fig. 10 D, red and dark green bars, CTRL 65%): 36%
- cysts with an open lumen ([11]; Fig. 10 D, red and orange bars, CTRL 100%): 77%
- E-cadherin expression in cysts ([11]; IF, 3D cysts): restored to normal levels
- cysts with multiple open lumens ([11]; matrigel, 4 d): 40%
- localization at apical junctional complex [12]: localized efficiently to the AJC
